Measurements pooled from the literature.
Target: Vascular endothelial growth factor receptor 2 (KDR, Homo sapiens, UniProt P35968)

C[C@@H](c1ccc(-n2cnc3c(N)ncnc32)cc1)N1CCc2nn(C)c(Cc3ccccc3)c2C1=O
remaining binding (binding, competition with immobilised ligand; 0.1 µM): 69%

CCN1CCN(Cc2ccc(C(=O)Nc3ccc(C)c(Oc4ccc5c(c4)CC(=O)N5)c3)cc2C(F)(F)F)CC1
remaining binding (binding, competition with immobilised ligand; 1 µM): 100%

CO[C@@H](C)c1c(Nc2ccc([C@@H](N(C)C(=O)C3CCS(=O)(=O)CC3)C(F)(F)F)cc2)cnc2cc(Cl)nn12
remaining binding (cell-free assay, competition with immobilised ligand; 1 µM): 95%

CC(C)(C)c1ccc(-c2nc(CBr)nn2-c2cccc(O)c2)cc1
remaining binding (cell-free assay, competition with immobilised ligand; 10 µM): 83%

CCC(=O)N[C@@H]1CC[C@H](C(=O)N(C)c2ccc(-c3nc4ccccc4o3)cc2)C1
remaining binding (cell-free assay, competition with immobilised ligand; 1 µM): 77%

O=C(c1ccc(Nc2ncc(Cl)c(-c3cc4ccccc4s3)n2)cc1)N1CCC(N2CCCC2)CC1
remaining binding (binding, competition with immobilised ligand; 1 µM): 12%

O=C(O)[C@H]1[C@H](Cn2nnc3ccccc3c2=O)CC[C@@H]1C(=O)c1ccc(OCCC2CCOCC2)cc1
remaining binding (cell-free assay, competition with immobilised ligand; 1 µM): 88%

COC(=O)Nc1nc2ccc(C(=O)c3ccccc3)cc2[nH]1
remaining binding (cell-free assay, competition with immobilised ligand; 10 µM): 30%

O=C(NCCCN1CCOCC1)c1ccc(Nc2nccc(-c3cc4ccccc4s3)n2)cc1
remaining binding (binding, competition with immobilised ligand; 1 µM): 72%

N[C@@H]1CCN(c2nccc(-c3cnn4ncccc34)n2)C1
remaining binding (binding; 1 µM): 100%

CC(C)CC(=O)N1CCc2nc(-c3ccc(Br)cc3)nc(N(C)Cc3ccccc3)c2C1
remaining binding (cell-free assay, competition with immobilised ligand; 0.1 µM): 100%

C=CC(=O)N1CCC(C(=O)NCC(=O)N2CCN(c3nc(-c4cnc(N)nc4C(F)F)nc(N4CCOCC4)n3)CC2)CC1
remaining binding (binding, competition with immobilised ligand; 1 µM): 81%

Cc1cnc(Nc2ccc(C(=O)N3CCC(N4CCCC4)CC3)cc2)nc1-c1cc2ccccc2s1
remaining binding (binding, competition with immobilised ligand; 1 µM): 4.3%

c1cnn2ncc(-c3ccnc(N4CCC45COC5)n3)c2c1
remaining binding (binding; 1 µM): 67%

COc1ncc2cc3ccccc3nc2c1C#N
remaining binding (cell-free assay, competition with immobilised ligand; 5 µM): 100%

C[C@@H]1CN(c2ccc3ncc(-c4ccc5[nH]nc(C6CC6)c5c4)n3n2)C[C@H](C)O1
remaining binding (binding, competition with immobilised ligand; 0.5 µM): 100%

COc1cnc(Nc2cccc(S(N)(=O)=O)c2)nc1N1CCN(c2ccccc2)C(=O)C1
remaining binding (binding, competition with immobilised ligand; 1 µM): 100%

CN(C)c1nccc(-c2cnc3ncccn23)n1
remaining binding (binding; 1 µM): 90%

Nc1cnc(N2CCc3cc(S(=O)(=O)Nc4c(F)cc(Cl)cc4F)cc(N4CCCC4=O)c32)nc1
remaining binding (cell-free assay, competition with immobilised ligand; 1 µM): 81%

C[C@H]1CCN(c2nccc(-c3cnn4ncccc34)n2)C1
remaining binding (binding; 1 µM): 92%

CN(C)C(=O)Cn1cc(-c2nc(C3(c4ccc(-c5cnc(N)nc5)cc4)CC3)no2)cn1
remaining binding (cell-free assay, competition with immobilised ligand; 1 µM): 70%

CN(c1nccc(-c2cnn3ncccc23)n1)C1CC1
remaining binding (binding; 1 µM): 100%

O=C(NCC1CCOCC1)c1n[nH]cc1NC(=O)c1c(F)cccc1F
remaining binding (binding, competition with immobilised ligand; 1 µM): 82%

Cc1cc(-n2nc(Cc3cc(F)cc(C(F)(F)F)c3)nc2C)ccc1C(N)=O
remaining binding (cell-free assay, competition with immobilised ligand; 1 µM): 100%

CC1CCCN1c1nccc(-c2cnn3ncccc23)n1 (stereo not shown)
remaining binding (binding; 1 µM): 100%
